Several values for one entry are separate records, joined by “and”; a condition that tells them apart may be missing. Equal values may be shown once.
How the values were obtained:
[1] = test system: MV4;11 acute leukemia cell line; assay: Cell growth inhibition; type: cell-based; conditions: Homo sapiens, MV4-11, 96 h, read-out: IC50 MV4;11 cell growth inhibition
[2] = test system: MV4;11 xenograft tumors; conditions: mouse, in vivo
[3] = target: recombinant human BRD4 BD2 (Homo sapiens, UniProt O60885); assay: Competitive fluorescence-polarization binding assay, BRD4 BD2; conditions: for Ki: BRD4 BD2 Ki, FP competitive binding
[4] = test system: MOLM-13 acute leukemia cell line; assay: Cell growth inhibition; type: cell-based; conditions: Homo sapiens, MOLM-13, 96 h, read-out: IC50 MOLM-13 cell growth inhibition
[5] = target: recombinant human BRD4 BD1 (Homo sapiens, UniProt O60885); assay: Competitive fluorescence-polarization binding assay, BRD4 BD1; conditions: for Ki: BRD4 BD1 Ki, FP competitive binding, Tables 1, 2, 7 and text
[6] = Aqueous solubility; type: physicochemical
[7] = Solubility in the dosing vehicle; type: physicochemical; conditions: 5% DMSO+10% Cremophor+85% saline
[8] = Pharmacokinetics in rats; type: in vivo, Sprague Dawley rats; conditions: for CL: Rat, PO (25 mg/kg)
Outline: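 Sprague Dawley rats got test compound iv at 5 mg/kg or orally at 25 mg/kg in a vehicle of 20% (v/v) PCP and 70% (v/v) PBS. Blood (100 μL) was drawn by catheter at 0, 5, 15 and 30 min and 1, 2, 4, 6, 8 and 24 hr, then spun at 15 000 rpm for 10 min. Plasma was stored at −80 °C and assayed by validated LC–MS/MS. Parameters were derived noncompartmentally.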

[9] = target: all other 371 kinases; assay: DiscoverX KINOMEscan kinase screening, remaining panel; type: binding, human; conditions: read-out: IC50 against all other 371 kinases
[10] = test system: PARP; assay: Western blot of PARP cleavage in MV4; type: cell-based, human; conditions: MV4;11 cells, 24 h
[11] = test system: p21; assay: Western blot of p21 in MV4; type: cell-based, human; conditions: MV4;11 cells, 24 h
[12] = test system: MDA-MB-231 xenograft tumors
[13] = test system: c-Myc; assay: Western blot of c-Myc in MV4; type: cell-based, human; conditions: MV4;11 cells, 1 h, different concentrations
[14] = Table 4 second column as headed

Compound | IC50 [1] | IC50 [3] | Ki ([3]; Tables 1, 2, 7 and text) | IC50 [4] | IC50 [5] | Ki [5] | further results
COc1cc2c(cc1-c1c(C)noc1C)ncc1[nH]c(=O)n([C@H](C)c3ccccn3)c12 [Compound 5, I-BET151, reference compound] | 162 ± 112 nM |  |  |  |  |  | weight loss or other signs of toxicity [2]: did not cause weight loss or other signs of toxicity
COc1cc2c(cc1-c1c(C)noc1C)[nH]c1ncnc(-c3c[nH]c4cc(F)ccc34)c12 [Compound 20, 4-(4-(6-Fluoro-1H-indol-3-yl)-6-methoxy-9H-pyrimido[4,5-b]indol-7-yl)-3,5-dimethylisoxazole] | 76 ± 31 nM | 12.2 ± 4.2 nM | 1 nM | 374 ± 52 nM | 2.2 ± 1 nM | 2.6 nM | Ki [3, 14]: 2.6 ± 0.8 nM
COc1cc2c(cc1-c1c(C)noc1C)[nH]c1ncnc(-c3c(C)[nH]c4ccccc34)c12 [Compound 21, 4-(6-Methoxy-4-(2-methyl-1H-indol-3-yl)-9H-pyrimido[4,5-b]indol-7-yl)-3,5-dimethylisoxazole] |  |  |  |  |  |  | aqueous solubility [6]: poor; solubility in the dosing vehicle [7]: difficult to dissolve; CL [8]: 31.7 mL/min/kg; Cmax ([8]; Sprague Dawley, rat, plasma, po, 25 mg/kg): 1470 ng/mL and ~3 µM
COc1cc2c(cc1-c1c(C)noc1C)[nH]c1ncnc(-n3nnc4ccccc43)c12 [Compound 28, 4-(4-(1H-Benzo[d][1,2,3]triazol-1-yl)-6-methoxy-9H-pyrimido[4,5-b]indol-7-yl)-3,5-dimethylisoxazole] |  |  |  |  |  |  | binding to BRD4 BD2 at 1 μM ([3]; FP binding, 1 μM): fails to show any appreciable binding; binding to BRD4 BD1 at 1 μM ([5]; FP binding, 1 μM): fails to show any appreciable binding
COc1cc2c(cc1-c1c(C)noc1C)[nH]c1nc(C)nc(-c3ccnc4ccccc34)c12 [Compound 31, 4-(6-Methoxy-2-methyl-4-(quinolin-4-yl)-9H-pyrimido[4,5-b]indol-7-yl)-3,5-dimethylisoxazole] |  |  |  |  |  |  | IC50 [9]: > 50000 nM; weight loss or other signs of toxicity [2]: did not cause weight loss or other signs of toxicity; solubility in the dosing vehicle [7]: readily soluble; CL [8]: 14.7 mL/min/kg; cleavage of PARP (marker of apoptosis) [10]: cleavage of PARP; effect on p21 protein level [11]: effective in inducing upregulation of the cell cycle regulator p21; tumor growth inhibition ([12]; MDA-MB-231 xenograft in mice, 40 mg/kg dosing daily, during the treatment period): essentially complete tumor growth inhibition; weight loss or other signs of toxicity ([12]; mouse, in vivo): did not experience weight loss or other signs of toxicity; effect on c-Myc protein level [13]: rapid down-regulation of c-Myc at as early as the 1 h time-point and in a dose-dependent manner

The next lines start with results.

IC50 [1] | IC50 [3] | Ki ([3]; Tables 1, 2, 7 and text) | IC50 [4] | IC50 [5] | Ki [5] | Compound | further results
20 ± 9 nM |  |  |  |  |  | COc1cc2c(cc1-c1c(C)noc1C)[nH]c1ccnc(-c3c(C4CC4)n[nH]c3C)c12 [Compound 6, RX-37, reference compound] | 
5.1 ± 2.8 nM | 5.6 ± 1.9 nM | < 1 nM | 51 ± 6 nM | 2.3 ± 1.1 nM | < 1 nM | COc1cc2c(cc1-c1c(C)noc1C)[nH]c1ncnc(-c3c(C)[nH]c4cc(F)ccc34)c12 [Compound 22, 4-(4-(6-Fluoro-2-methyl-1H-indol-3-yl)-6-methoxy-9H-pyrimido[4,5-b]indol-7-yl)-3,5-dimethyl isoxazole] | Ki [3, 14]: 0.9 ± 0.3 nM
99 ± 43 nM | 36.3 ± 6.9 nM | 10.5 ± 1.9 nM | 220 ± 101 nM | 93.8 ± 15.8 nM | 38.4 ± 10.5 nM | COc1cc2c(cc1-c1c(C)noc1C)[nH]c1nc(C)nc(-c3c(C)ccc4ncccc34)c12 [Compound 33, 4-(6-Methoxy-2-methyl-4-(6-methylquinolin-5-yl)-9H-pyrimido[4,5-b]indol-7-yl)-3,5-dimethyl-isoxazole] | 

From paper PMC6993113 (Journal of medicinal chemistry, 2017)
